# The list is not random: actives were taken first. Their share in the collection is about 1.9%.
# VIM-2 inh: blocks Pseudomonas aeruginosa VIM-2 metallo-beta-lactamase; purified VIM-2, nitrocefin hydrolysis, epi-absorbance fluorescence; inhibition, % at 5.6 µM; hit rate 0.89% among 290,000; AID 1527;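 active = inhibition above the mean of all tested compounds plus 3 SD, cutoff set per screening run, cut at about 7.5% in these data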;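 note: red hydrolysis product quenches plate fluorescence so inhibitors raise well fluorescence; 0% = enzyme with DMSO and 100% = DMSO without enzyme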
# IMP-1 inh-1: blocks Pseudomonas aeruginosa IMP-1 metallo-beta-lactamase | hit rate 0.45% among 290,000 | inhibition, % at 5.6 µM | purified IMP-1, nitrocefin hydrolysis, epi-absorbance fluorescence | AID 1556;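 active = inhibition above the mean plus 3 SD of all compounds in the same screening run, cut at about 4.5% in these data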;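 note: 0% = IMP-1 with DMSO and 100% = DMSO wells lacking enzyme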
#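 Test system: recombinant IMP-1 enzyme, purified / Medium: HEPES buffer pH 7.1 with ZnSO4 and Brij 35 / Doses: single dose, 5.6 µM / Times: 25 °C, 15 min preincubation, 25 min reaction / Detection: Epi-absorbance via hydrolysed-nitrocefin quenching of white-plate fluorescence, 480/530 nm, EDTA stop / Evaluation: percent inhibition from optical density relative to buffer-blank wells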
# NadD block: NadD (S. aureus) enzyme inhibition; hit rate 0.78% among 360,000; purified NadD enzyme, colorimetric absorbance read-out; inhibition, % at 20 µM; in the data active = inhibition above about 26%
# core dimer inh: blocks dimerization of HCV core protein. TR-FRET GST/Flag-core106 dimerization, 1536-well. inhibition, % at 5 µM. hit rate 0.33% among 300,000. AID 1899;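 active = inhibition above the mean of all tested compounds plus 3 SD, set per screening campaign, cut at about 45% in these data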
#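 assay system = GST-tagged and Flag-tagged HCV core protein residues 1-106 | controls = unlabelled core106 and no-GST-core106 wells | incubation = compound-protein-antibody incubation 4 h at 22.5 °C | probe or stimulus = Eu donor and XL665 acceptor anti-tag antibodies | read-out = % inhibition based on acceptor/donor emission ratio | signal = TR-FRET 671 and 617 nm emission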
# IMP-1 inh-2: blocks IMP-1 metallo-beta-lactamase in VIM-2 selectivity screen; inhibition, % at 5.6 µM; shares compounds with VIM-2 inh; purified IMP-1, nitrocefin hydrolysis, epi-absorbance fluorescence; 1,300 tested, under 10 active; call rule not given here;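 note: 0% = enzyme with vehicle and 100% = vehicle without enzyme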
# VIM-2 FRET inh: inhibits VIM-2 in FRET assay to exclude epi-absorbance artifacts | shares compounds with VIM-2 inh | purified VIM-2, CCF2 FRET substrate hydrolysis | inhibition, % at 5.6 µM | hit rate 23% among 1,300;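 active = inhibition above the mean of all tested compounds plus 3 SD, cut at about 19% in these data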;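 note: 0% = VIM-2 plus DMSO and 100% = no enzyme wells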
# TEM-1 counter: blocks E. coli TEM-1 beta-lactamase in VIM-2 selectivity screen; shares compounds with VIM-2 inh; Purified TEM-1, nitrocefin hydrolysis, epi-absorbance fluorescence; inhibition, % at 5.6 µM; hit rate 3% among 1,300;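 active = inhibition above that campaign's mean inhibition plus 3 SD, cut at about 0.46% in these data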;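 note: 0% = TEM-1 with DMSO and 100% = TEM-1 with 100 µM potassium clavulanate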
# Target sequence (P62593 whole entry, looked up): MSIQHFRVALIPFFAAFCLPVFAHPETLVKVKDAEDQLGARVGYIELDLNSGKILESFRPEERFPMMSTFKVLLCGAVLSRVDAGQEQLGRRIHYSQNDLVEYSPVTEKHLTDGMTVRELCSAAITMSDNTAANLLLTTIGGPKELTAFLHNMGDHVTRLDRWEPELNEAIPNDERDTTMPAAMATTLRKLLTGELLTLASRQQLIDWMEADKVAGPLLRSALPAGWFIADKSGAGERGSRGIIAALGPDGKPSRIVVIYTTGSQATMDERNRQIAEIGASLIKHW
# VIM-2 inh conf: confirmation of P. aeruginosa VIM-2 metallo-beta-lactamase inhibitors; shares compounds with VIM-2 inh; purified VIM-2, nitrocefin hydrolysis, epi-absorbance; inhibition, % at 5.6 µM; hit rate 96% among 1,300;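 active = inhibition of the VIM-2 beta-lactamase enzyme above about 11% from the earlier first-round screen, limit read from the data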;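 note: 0% = VIM-2 with DMSO and 100% = buffer wells without enzyme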
# * marks the source's active call; other numbers are inactive results; x = no result given.
SMILES,VIM-2 inh,IMP-1 inh-1,NadD block,core dimer inh,IMP-1 inh-2,VIM-2 FRET inh,TEM-1 counter,VIM-2 inh conf
CN(C)CCCN1C(=O)c2cccc3c(Br)ccc(c23)C1=O,12*,-1,0,-5,-2,0,-6,18*
COc1cc2c(cc1OC)C(c1ccc(-c3ccccc3Cl)o1)=NCC2,19*,-1,-3,3,-2,8,-5,28*
COc1ccc(-c2nn(-c3ccccc3)cc2/C=C2/SC(=S)N(CCC(=O)O)C2=O)cc1,-1,0,25,-139,x,x,x,x
Cc1ccc2nc(C(Cl)(Cl)Cl)nc(N/N=C/c3ccc([N+](=O)[O-])cc3)c2c1,x,x,24,x,x,x,x,x
CC/C(=N\NC(=O)c1cccnc1)c1ccc2c(c1)OCCO2,46*,-4,-2,-6,-4,-2,-5,1
O=C(C1CCCN1S(=O)(=O)c1ccc(Cl)cc1)N1CCCCC1 (stereo not drawn),-1,-3,3,12,x,x,x,x
Cc1cc(NCCCN)nc(-c2ccccc2O)n1,36*,-4,0,-8,-3,-1,-7,54*
O=C(COc1ccc2c3c(c(=O)oc2c1)CCC3)NCc1cccnc1,17*,-3,-10,3,-3,-1,-6,27*
CCC(=O)N1CCc2nc(-c3ccccc3)sc2C1,-3,-2,-1,1,x,x,x,x
S=C1NCCC12C(=S)Nc1ccccc12 (stereo not drawn),x,x,5,4,x,x,x,x
Cn1c(-c2sccc2OCc2ccc(Cl)cc2Cl)n[nH]c1=S,34*,-4,4,10,-3,62*,-8,43*
CCCc1cc(=O)oc2c3c(cc(OCC(=O)NCCCn4ccnc4)c12)OC(C)(C)CC3,17*,0,4,4,-3,-16,-4,28*
O=C(Nc1ccc2nc3ccccc3nc2c1)c1ccccc1,1,-2,4,-15,x,x,x,x
CCOC(=O)c1ccc(NC(=O)Cn2nnc(-c3ccccc3F)n2)cc1,2,0,-12,8,x,x,x,x
O=C(Nc1ccc(Cl)c([N+](=O)[O-])c1)c1ccncc1,-2,-2,-3,5,x,x,x,x
CN(C)S(=O)(=O)n1cc(/C=C(\NC(=O)c2ccccc2Cl)C(=O)N2CCOCC2)c2ccccc21,-3,-2,2,0,x,x,x,x
O=C(NCc1ccco1)c1cc(-c2ccccc2)nc2ccccc12,-4,-4,-4,1,x,x,x,x
Cc1cc(=O)[nH]c(-c2ccccc2OC(F)(F)F)n1,-1,-1,-5,-3,x,x,x,x
Cc1cc([N+](=O)[O-])c(C)cc1-c1ccc(/C=N/n2cnnc2)o1,44*,-3,-3,x,-1,-1,-5,50*
Cc1ccc2oc(=O)c3cc(C(=O)NCCCN4C(C)CCCC4C)sc3c2c1 (stereo not drawn),12*,1,3,-1,-3,3,-10,17*
COc1ccc(Nc2nc(N3CCCC3)nc3ccccc23)c(OC)c1,31*,-1,-2,-2,-2,1,-6,43*
COc1ccc2nc(NC(=O)CN3C(=O)NC4(CCCCC4)C3=O)sc2c1,0,1,0,-9,x,x,x,x
O=C(COc1ccc2c3c(c(=O)oc2c1)CCC3)NCc1ccncc1,29*,-2,0,2,-3,-3,-4,39*
O=C(O)CN1C(=O)c2ccc(Oc3cccc4c3C(=O)N(CC(=O)O)C4=O)cc2C1=O,-1,-3,-5,4,x,x,x,x
C=CCn1c(=N)c(C(=O)OCC)cc2c(=O)n3cccc(C)c3nc21,13*,-3,x,1,-3,-44,-5,26*
CC(O)CNc1ccc(-c2nn(C)c(=O)c3ccccc23)cc1[N+](=O)[O-] (stereo not drawn),19*,-2,3,4,-3,-1,-6,39*
CN1CCN(C(=O)/C(=C/c2cccs2)NC(=O)c2cccs2)CC1,17*,-4,11,-10,-3,-2,-7,2

# Screening results (PubChem BioAssay)
